Active and inactive are the calls of the source.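 How the source made its calls, unless noted: active means a full or partial loss of lipid-probe fluorescence in the fish gall bladder, intestine or both, judged by eye; inactive means no fluorescence loss, or compound toxic to the fish.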
How the values were obtained:
[1] = inhibitors of TNFa-induced NFkB p65 translocation, primary screen, imaging, HUVEC, MLSMR starter and 10KST1 sets (AID 438;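 active means inhibition above 20% together with a positive visual image hit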;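 further: compound added about 3h40 before a 20 min TNFalpha stimulation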;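 on inhibition: signal is the nuclear over cytoplasmic p65 intensity ratio per well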); settings: HUVEC TNFa-induced p65 nuclear translocation; cell count: measured here: nuclei count (cytotoxicity indicator), at 2.08 µM; inhibition: at 2 µM, stronger effect = higher value, 0% TNFa-plus-vehicle, 100% no-TNFa wells
[2] = endothelial E-selectin expression blockers – imaging, HUVEC, immunofluorescence, MLSMR starter and 10KST1 sets, primary screen (AID 487;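 active means visually confirmed hit in the image check and inhibition above 20%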;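 on inhibition: signal is fraction of cell area covered by stained E-selectin grains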;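 on nuclei count: 100% = median nuclei count of all wells on the same plate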); settings: HUVEC TNFalpha-induced E-selectin immunofluorescence imaging, at 2 µM; inhibition: stronger effect = higher value; nuclei count: measured here: cell number, toxicity
[3] = Primary imaging screen for DUSP6 inhibitors that restore phospho-Erk in transfected HeLa cells, chemical complementation (AID 609;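 active means compounds giving at least 50% inhibition in the cell-based MKP-3 phosphatase rescue imaging test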;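 on inhibition: phospho-Erk level distribution per well compared with pooled transfected vehicle control wells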); settings: HeLa MKP-3 transfected, phospho-Erk imaging KS statistic, at 10 µM, cells stimulated with TPA for 15 min
[4] = molecular target: Dual specificity protein phosphatase 6 (Homo sapiens) (UniProt Q16828); experiment: as above; settings: HeLa MKP-3 transfected, phospho-Erk imaging KS statistic; at 10 µM; stronger effect = higher value; cells stimulated with TPA for 15 min
Sequence of Dual specificity protein phosphatase 6 (Homo sapiens) (Q16828 whole entry, looked up): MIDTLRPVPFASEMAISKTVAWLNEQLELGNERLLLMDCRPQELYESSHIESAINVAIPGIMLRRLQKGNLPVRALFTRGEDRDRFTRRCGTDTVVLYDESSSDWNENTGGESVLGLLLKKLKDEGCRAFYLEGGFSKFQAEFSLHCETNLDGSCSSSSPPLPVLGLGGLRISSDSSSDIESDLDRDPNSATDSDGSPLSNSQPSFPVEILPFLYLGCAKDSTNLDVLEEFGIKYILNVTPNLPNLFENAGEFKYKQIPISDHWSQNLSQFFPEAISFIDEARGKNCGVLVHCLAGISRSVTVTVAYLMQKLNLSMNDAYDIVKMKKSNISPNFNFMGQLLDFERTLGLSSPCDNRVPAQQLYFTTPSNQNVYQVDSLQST

[5] = molecular target: Voltage-gated potassium channel subunit beta-2 (Rattus norvegicus) (UniProt P62483); experiment: inhibitors of rat Kvbeta2 reductase activity – biochemical, NADPH fluorescence, primary screen (AID 622;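 active means fluorescence slope higher than the sample average by over 3 SD, cut at about -0.22 in these data, passing the limit was not always enough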;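 further: slope of raw intensity against log time taken from 70 to 1610 s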); settings: recombinant KvBeta, 4-cyanobenzaldehyde reduction, at 10 µM, stronger effect = higher value
Sequence of Voltage-gated potassium channel subunit beta-2 (Rattus norvegicus) (P62483 whole entry, looked up): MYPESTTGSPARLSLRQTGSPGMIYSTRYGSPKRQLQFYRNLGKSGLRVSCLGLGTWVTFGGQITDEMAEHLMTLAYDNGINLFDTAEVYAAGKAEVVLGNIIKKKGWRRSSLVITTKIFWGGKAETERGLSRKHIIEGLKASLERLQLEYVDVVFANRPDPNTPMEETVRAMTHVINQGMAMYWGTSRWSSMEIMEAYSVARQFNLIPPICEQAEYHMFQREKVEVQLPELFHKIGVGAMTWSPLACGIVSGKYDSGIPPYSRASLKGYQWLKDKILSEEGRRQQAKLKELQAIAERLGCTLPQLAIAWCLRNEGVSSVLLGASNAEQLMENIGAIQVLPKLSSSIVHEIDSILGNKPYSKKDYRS

[6] = molecular target: Voltage-gated potassium channel subunit beta-2 (Rattus norvegicus) (UniProt P62483); experiment: enhancers of rat Kvbeta2 NADPH turnover – biochemical, NADPH fluorescence, primary screen (AID 623;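 active means NADPH fluorescence slope more negative than the mean of all samples by about 3 SD, 99.7% confidence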;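 further: fluorescence intensity change per second fitted from 20 to 320 s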); settings: Recombinant KvBeta, NADPH fluorescence decrease slope, 10 min; at 10 µM; stronger effect = lower value
[7] = molecular target: Alpha-2C adrenergic receptor (Homo sapiens) (UniProt P18825); experiment: compounds altering alpha2C-coupled GIRK flux – cell-based, HEK293 alpha2C/GIRK1/2, thallium flux, primary screen (AID 624;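 active means fluorescence slope after compound addition differing from the mean of all screened samples at 99.7% confidence, in either direction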;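 further: slope of fluorescence ratio to pre-addition baseline per second over 15 to 24 s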); settings: thallium flux BTC fluorescence, at 10 µM, actives lie on both sides
Sequence of Alpha-2C adrenergic receptor (Homo sapiens) (P18825 whole entry, looked up): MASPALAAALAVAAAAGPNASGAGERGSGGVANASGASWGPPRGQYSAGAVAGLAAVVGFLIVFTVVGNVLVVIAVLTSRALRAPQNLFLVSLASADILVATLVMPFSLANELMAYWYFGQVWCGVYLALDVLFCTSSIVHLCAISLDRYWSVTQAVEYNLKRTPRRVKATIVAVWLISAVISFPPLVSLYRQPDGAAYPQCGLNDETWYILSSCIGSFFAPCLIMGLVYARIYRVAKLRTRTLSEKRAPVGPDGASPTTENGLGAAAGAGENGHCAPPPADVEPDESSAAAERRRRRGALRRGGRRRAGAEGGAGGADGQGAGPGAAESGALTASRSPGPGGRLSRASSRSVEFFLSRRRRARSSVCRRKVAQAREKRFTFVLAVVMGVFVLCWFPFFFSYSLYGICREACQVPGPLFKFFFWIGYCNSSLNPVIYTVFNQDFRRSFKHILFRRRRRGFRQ

[8] = inhibitors of larval lipid processing in zebrafish, primary screen, whole organism, PED6 fluorescence, gall bladder and intestine (AID 686); settings: Zebrafish larvae PED6 lipid processing, fluorescence scoring; screened at 20 µM (by protocol);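 further: larvae 5 to 7 days old with five fish per well; signal comes from phospholipase A2 cleavage of quenched PED6 carried via bile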
In short: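 Incubation: overnight exposure of larvae to compound plus PED6 / Test system: live zebrafish larvae aged 5-7 days, whole organism / Amount: 5 larvae per well / Read-out basis: visual per-well fluorescence inhibition score / Signal: visual fluorescence microscopy scoring of gall bladder, gut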

[9] = loss of swimming-algae plug formation – whole organism, Chlamydomonas reinhardtii, WT vs cilia-less mutant, absorbance, 96-well, primary screen (AID 463189;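 active means inhibition at or above 50% relative to wild type and mutant plate controls; inactive means inhibition below 50%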;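 further: 0% = wild type cc124 cells in DMSO and 100% = ciliumless bld1 mutant cells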); settings: Chlamydomonas reinhardtii gravitaxis, OD600 absorbance, 2 days; at 10 µM; stronger effect = higher value
[10] = measured here: cell density z-score
[11] = measured here: nuclear c-Myc green intensity z-score
[12] = measured here: nuclear pErk red intensity z-score, stronger effect = higher value

Structure (SMILES) | cell count [1] | inhibition [1] | inhibition [2] | nuclei count [2] | z-score [3, 10] | z-score [3, 11] | z-score [3, 12] | inhibition [4] | fluorescence slope [5] | NADPH fluorescence slope [6] | slope [7] | outcome [8] | inhibition [9]
Cc1occc1C(=O)OCC(=O)Nc1ccc(F)cc1 | 527 | -1.1% (inactive) | -31.2% (inactive) | 113% | -1.12 | -1.15 | 1.8 | 29.3% (inactive) | -0.56 (inactive) | -4.4e-05 (inactive) | 0.00567 (inactive) | inactive | 1.09% (inactive)
CCOC(=O)C(C)Oc1nc(Oc2ccccc2)nc(N(C)C)n1 (stereo not drawn) | 645 | -4.1% (inactive) | -25.5% (inactive) | 183% | 0.393 | -0.772 | 1.44 | -7.79% (inactive) | -0.497 (inactive) | -5.5e-05 (inactive) | 0.00486 (inactive) | inactive | -18.7% (inactive)
CC(C)Nc1nc(NC(C)C)nc(N(C)n2cnnc2)n1 | 629 | -8.8% (inactive) | 27.2% (inactive) | 188% | 0.189 | -1.82 | 0.165 | 20.8% (inactive) | -0.482 (inactive) | -0.000155 (inactive) | 0.0051 (inactive) | inactive | -5.15% (inactive)
COCc1cc(C)nc(N)c1C#N | 606 | 5.8% (inactive) | -20.1% (inactive) | 136% | 0.714 | -1.4 | 1.43 | 16.1% (inactive) | -0.219 (inactive) | 9.7e-06 (inactive) | 0.00554 (inactive) | inactive | -2% (inactive)
Cc1nc(N2CCN(Cc3ccccc3)CC2)c(C#N)c2c1COC(C)(C)C2 | 686 | -5.4% (inactive) | -178% (inactive) | 195% | 0.66 | -1.21 | 0.193 | 3.66% (inactive) | -0.487 (inactive) | -0.000123 (inactive) | 0.00373 (inactive) | inactive | -5.61% (inactive)
CCOC(=O)c1nc(N)c(C(=O)OCC)[nH]1 | 405 | 11.5% (inactive) | -32.3% (inactive) | 94.7% | -0.517 | 1.59 | -0.341 | 18.2% (inactive) | -0.47 (inactive) | -7.9e-05 (inactive) | 0.00468 (inactive) | inactive | -16% (inactive)
N#CC12CCCCC1CC1CCCCC1(C#N)N2Cc1ccccn1 (stereo not drawn) | 372 | -4.4% (inactive) | -22.3% (inactive) | 86.1% | 0.309 | 0.731 | -1.95 | -3.98% (inactive) | -0.46 (inactive) | -0.000337 (inactive) | 0.0048 (inactive) | inactive | -3.05% (inactive)
OC1(c2cccc(C(F)(F)F)c2)CCN(c2ncnc3c2[nH]c2ccccc23)CC1 | 447 | -2.9% (inactive) | -95% (inactive) | 165% | -0.506 | 1.11 | -2.96 | 34.7% (inactive) | -0.454 (inactive) | -5.6e-05 (inactive) | 0.0037 (inactive) | inactive | 19.3% (inactive)
CCN(CC)S(=O)(=O)c1ccc2c(c1)c(C(=O)O)cn2C | 435 | -15.2% (inactive) | -25.4% (inactive) | 114% | 0.944 | -0.275 | -1.67 | 24.4% (inactive) | -0.568 (inactive) | -6e-05 (inactive) | 0.00489 (inactive) | inactive | 22.9% (inactive)
COC(=O)c1c(NC(=O)c2nn(C)cc2Cl)sc2c1CCCC2 | 650 | 4.5% (inactive) | -19.9% (inactive) | 179% | -0.637 | -1.15 | 1.29 | 2.46% (inactive) | -0.389 (inactive) | -3.5e-05 (inactive) | 0.00842 (inactive) | inactive | 23.3% (inactive)
COc1ccccc1C(=O)N1CCN(Cc2ccc3c(c2)OCO3)CC1 | 590 | -14.5% (inactive) | 34.9% (inactive) | 183% | -2.41 | 2.03 | 1 | -15% (inactive) | -0.361 (inactive) | -4e-05 (inactive) | 0.0055 (inactive) | inactive | 12.2% (inactive)
CSC1=Nc2sc3c(c2C2=NCCN12)CC(C)(C)OC3 | 540 | -10.5% (inactive) | -3.3% (inactive) | 176% | -0.539 | 0.758 | -0.378 | 3.66% (inactive) | -0.508 (inactive) | -4.5e-05 (inactive) | 0.00474 (inactive) | inactive | 64.3% (active)
CC(C)N1CCc2c(sc(N)c2C#N)C1 | 617 | -10.3% (inactive) | 39.1% (inactive) | 177% | -1.53 | 0.299 | 0.555 | 2.71% (inactive) | -0.418 (inactive) | -6.5e-05 (inactive) | 0.00503 (inactive) | inactive | 5.66% (inactive)
COC(=O)c1nn2c(C(F)(F)F)cc(-c3ccc(Br)o3)nc2c1Br | 510 | -7.1% (inactive) | 1.9% (inactive) | 120% | -1.65 | -0.461 | 2.56 | -2.07% (inactive) | -0.442 (inactive) | -6.2e-05 (inactive) | 0.00401 (inactive) | inactive | 8.6% (inactive)
COc1cc(C2C(C(=O)c3ccc(C)o3)=C(O)C(=O)N2c2cc(C)on2)cc(OC)c1OC (stereo not drawn) | 531 | -0.1% (inactive) | -101% (inactive) | 125% | 1.95 | 0.514 | -0.298 | 19.3% (inactive) | -0.507 (inactive) | -9.6e-06 (inactive) | 0.00526 (inactive) | inactive | -18.1% (inactive)
COc1ccc(C(=O)c2sc(NC(C)C)nc2N)cc1OC | 327 | -12.2% (inactive) | -16.7% (inactive) | 105% | -0.265 | 0.429 | -0.628 | -11.9% (inactive) | -0.458 (inactive) | -6.7e-06 (inactive) | 0.0049 (inactive) | inactive | -3.2% (inactive)
COc1ccc(C2CC(C(F)(F)F)n3ncc(C(=O)NCC4CCCO4)c3N2)cc1OC (stereo not drawn) | 536 | -1.8% (inactive) | 12.3% (inactive) | 132% | -0.241 | -1.11 | 1.35 | 3.66% (inactive) | -0.51 (inactive) | -6.1e-05 (inactive) | 0.00469 (inactive) | inactive | -9.44% (inactive)
CCCc1[nH]n(-c2nc3ccccc3s2)c(=O)c1C=NCCN1CCOCC1 | 538 | 1.3% (inactive) | -110% (inactive) | 123% | -0.895 | 0.406 | -1.01 | 7.93% (inactive) | -0.474 (inactive) | -4e-05 (inactive) | 0.00553 (inactive) | inactive | 19.8% (inactive)
Cc1nc2sc3c(NCc4ccco4)ncnc3c2c2c1COC(C)(C)C2 | 595 | -11% (inactive) | -84.2% (inactive) | 181% | -1.22 | -0.424 | 1.05 | -2.69% (inactive) | -0.373 (inactive) | -3e-05 (inactive) | 0.00585 (inactive) | inactive | 45.7% (inactive)
Cc1ccccc1-c1nn2c(-c3ccccc3)nnc2s1 | 590 | -20% (inactive) | -150% (inactive) | 149% | 0.229 | -1.66 | 0.142 | -2.47% (inactive) | -0.451 (inactive) | -6e-05 (inactive) | 0.00655 (inactive) | inactive | 92.9% (active)
Cc1ccc(S(=O)(=O)/C(C#N)=C/c2c(N3CCN(C)CC3)nc3c(C)cccn3c2=O)cc1 | 485 | 3.3% (inactive) | 20% (inactive) | 160% | -0.459 | 0.434 | 1.14 | 20.3% (inactive) | -0.382 (inactive) | -4.1e-05 (inactive) | 0.00164 (active) | inactive | -7.2% (inactive)
Cc1ccc(C(=O)CSC2=C(C#N)C(c3ccco3)C3=C(CCCC3=O)N2)cc1 (stereo not drawn) | 333 | -7.4% (inactive) | -98.2% (inactive) | 165% | 1.35 | -1.13 | 0.366 | 1.42% (inactive) | -0.449 (inactive) | -0.000148 (inactive) | 0.00654 (inactive) | inactive | 8.93% (inactive)
CC(C)C1=C2OC(N)=C(C#N)C(C#N)=C2C(C)CC1 (stereo not drawn) | 361 | -6.8% (inactive) | -144% (inactive) | 150% | 0.333 | 0.379 | 0.759 | 7.48% (inactive) | -0.391 (inactive) | -3.9e-05 (inactive) | 0.0063 (inactive) | inactive | 13% (inactive)
Fc1ccc2[nH]c3c(N4CCN(c5ccccc5)CC4)ncnc3c2c1 | 424 | 5.2% (inactive) | -109% (inactive) | 93.6% | -1.72 | -0.345 | 0.928 | 6.04% (inactive) | -0.334 (inactive) | 6.6e-06 (inactive) | 0.005 (inactive) | inactive | -1.66% (inactive)
OCCOCCNc1ncnc2c1cnn2-c1ccccc1 | 472 | -2% (inactive) | -38.9% (inactive) | 162% | -0.85 | 1.86 | 0.161 | 16.8% (inactive) | -0.374 (inactive) | -1.3e-05 (inactive) | 0.00585 (inactive) | inactive | 0.488% (inactive)
COc1cccc(C2/C(=C(/O)c3cnn(-c4ccccc4)c3C)C(=O)C(=O)N2CCN(C)C)c1 (stereo not drawn) | 510 | -2.9% (inactive) | -176% (inactive) | 132% | 0.354 | -0.911 | 0.0449 | -8.76% (inactive) | -0.551 (inactive) | -7.2e-05 (inactive) | 0.00551 (inactive) | inactive | 7.34% (inactive)

Reference: PubChem BioAssay
